Values after ≈ are worked out from the molar mass of the structure shown. Active and inactive are the calls of the source. The calls are words filed in the database; no cut-off is given here.
Assays:
[1] = target: T1, Prostaglandin G/H synthase 2 (Mus musculus, UniProt Q05769); assay: Inhibition of LPS-induced COX-2 in mouse J774 cells using arachidonic acid as substrate assessed as inhibition of prostaglandin E2 production preincubated for 15 mins followed by substrate addition measured after 30 mins by RIA; format: cell-based
T1 sequence (Q05769 whole entry): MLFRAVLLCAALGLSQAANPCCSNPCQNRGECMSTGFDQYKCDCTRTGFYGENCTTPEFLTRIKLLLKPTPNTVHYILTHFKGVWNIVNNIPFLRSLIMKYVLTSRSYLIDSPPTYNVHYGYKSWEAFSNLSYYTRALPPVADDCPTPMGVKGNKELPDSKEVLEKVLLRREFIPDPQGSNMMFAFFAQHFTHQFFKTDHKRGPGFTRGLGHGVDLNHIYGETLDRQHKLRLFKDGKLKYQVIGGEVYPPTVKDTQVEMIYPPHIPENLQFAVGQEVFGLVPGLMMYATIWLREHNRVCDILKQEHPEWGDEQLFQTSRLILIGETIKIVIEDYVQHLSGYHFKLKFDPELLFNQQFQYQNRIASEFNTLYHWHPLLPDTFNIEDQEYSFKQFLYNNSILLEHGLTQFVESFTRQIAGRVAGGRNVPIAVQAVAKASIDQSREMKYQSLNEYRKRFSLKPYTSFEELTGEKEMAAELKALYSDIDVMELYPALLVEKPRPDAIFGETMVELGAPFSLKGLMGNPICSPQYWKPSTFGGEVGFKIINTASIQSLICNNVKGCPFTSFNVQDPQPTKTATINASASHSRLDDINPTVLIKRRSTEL

J774 = assay: Selectivity index, ratio of IC50 for COX-1 to IC50 for COX-2 in mouse J774 cells; format: cell-based
Outline: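 J774 macrophages stimulated 24 h with E. coli LPS (10 µg/mL) to induce COX-2, with or without compound (0.01–10 µM); supernatant PGE2 by RIA. Triplicate wells, three experiments, percent inhibition versus control, IC50 by sigmoidal fit; selectivity as COX-1/COX-2 IC50 ratio.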

[2] = target: T2, Prostaglandin G/H synthase 1 (Mus musculus) (UniProt P22437); assay: Inhibition of COX-1 in mouse J774 cells using arachidonic acid as substrate assessed as inhibition of prostaglandin E2 production at 10 uM preincubated for 15 mins followed by substrate addition measured after 30 mins by RIA; format: cell-based
T2 sequence (whole entry): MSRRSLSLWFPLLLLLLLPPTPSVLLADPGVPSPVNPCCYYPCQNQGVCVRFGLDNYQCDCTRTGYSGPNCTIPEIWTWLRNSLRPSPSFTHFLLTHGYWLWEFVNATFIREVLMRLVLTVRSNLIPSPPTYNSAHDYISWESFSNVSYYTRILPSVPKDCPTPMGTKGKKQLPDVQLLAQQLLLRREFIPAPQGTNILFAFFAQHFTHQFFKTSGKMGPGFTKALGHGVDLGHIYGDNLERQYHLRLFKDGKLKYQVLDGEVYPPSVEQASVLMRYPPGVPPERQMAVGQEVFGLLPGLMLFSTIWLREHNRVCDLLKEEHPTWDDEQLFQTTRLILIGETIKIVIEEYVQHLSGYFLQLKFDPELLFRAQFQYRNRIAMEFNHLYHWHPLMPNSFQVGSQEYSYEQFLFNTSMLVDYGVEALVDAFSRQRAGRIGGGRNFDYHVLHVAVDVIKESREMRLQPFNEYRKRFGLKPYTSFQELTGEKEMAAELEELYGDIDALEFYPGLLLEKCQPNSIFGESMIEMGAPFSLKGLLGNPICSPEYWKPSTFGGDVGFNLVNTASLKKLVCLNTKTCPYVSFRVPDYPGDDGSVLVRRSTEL
Outline: (§1)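 J774 murine macrophages pretreated 15 min with compound (10 µM; lower concentrations 0.01–1 µM where needed), then incubated 30 min at 37 °C with 15 µM arachidonic acid; supernatant PGE2 measured by RIA. Triplicate wells, mean of three experiments of percent inhibition versus control; IC50 by sigmoidal fit.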

[3] = target: T3, Prostaglandin G/H synthase 2 (Mus musculus) (UniProt Q05769); assay: Inhibition of LPS-induced COX-2 in mouse J774 cells using arachidonic acid as substrate assessed as inhibition of prostaglandin E2 production at 10 uM preincubated for 15 mins followed by substrate addition measured after 30 mins by RIA; format: cell-based
T3 sequence (whole entry): T1 sequence (Q05769 whole entry)

[4] = target: T4, Prostaglandin G/H synthase 1 (Mus musculus, UniProt P22437); assay: Inhibition of COX-1 in mouse J774 cells using arachidonic acid as substrate assessed as inhibition of prostaglandin E2 production preincubated for 15 mins followed by substrate addition measured after 30 mins by RIA; format: cell-based; outline: as §1
T4 sequence (P22437 whole entry): T2 sequence (whole entry)

Mus musculus [5] = assay: Analgesic activity in po dosed Swiss albino mouse assessed as reduction of acetic acid-induced writhing measured every 10 mins after 5 mins of administration; format: functional, organism-based
Outline: (§2)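 Male Swiss albino mice (23–25 g), compound given orally in CMC vehicle; writhing induced by 0.6% acetic acid (10 mL/kg) ip. Stretching movements counted for 10 min, starting 5 min after administration; percent reduction versus CMC-treated animals.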

Mus musculus [6] = assay: Analgesic activity in Swiss albino mouse assessed as reduction of acetic acid-induced writhing at 40 mg/kg, po measured every 10 mins after 5 mins of administration relative to control; format: functional; set-up: scale not given: the % may be the effect or the level left; outline: as §2
Mus musculus [7] = assay: Analgesic activity in Swiss albino mouse assessed as reduction of acetic acid-induced writhing at 10 mg/kg, po measured every 10 mins after 5 mins of administration relative to control; format: functional; set-up: scale not given: the % may be the effect or the level left; outline: as §2
Mus musculus [8] = assay: Analgesic activity in Swiss albino mouse assessed as reduction of acetic acid-induced writhing at 20 mg/kg, po measured every 10 mins after 5 mins of administration relative to control; format: functional; set-up: scale not given: the % may be the effect or the level left; outline: as §2
[9] = Solubility of the compound in simulated gastric fluid at pH 1.5 after 90 mins by HPLC analysis; format: ADME
Outline: (§3)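 DMSO stock (20 mM) diluted 2 µL into 198 µL PBS 0.01 M pH 7.4 or pepsin-free SGF 0.05 M pH 1.5, duplicate wells, shaken 90 min at 300 rpm. Filtrates analysed by HPLC with photodiode-array detection against seven-point standards (1–200 µM).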

Thoracic aorta [10] = assay: Ex vivo vasorelaxant activity in Wistar rat endothelium thoracic aortic ring assessed as reduction of KCl-induced contraction in presence of guanylate cyclase inhibitor ODQ; format: functional
Outline: (§4)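 Endothelium-denuded thoracic aortic rings from male Wistar rats (250–350 g) in oxygenated Tyrode-type buffer at 37 °C, isometric tension recording. Rings precontracted with 30 mM KCl, then 3-fold increasing compound concentrations (1 nM–10 µM) added, also with 1 µM ODQ preincubated. Emax as % of KCl tone; pIC50; mean ± SE of 6–10 experiments.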

Thoracic aorta [11] = assay: Ex vivo vasorelaxant activity in Wistar rat endothelium thoracic aortic ring assessed as reduction of KCl-induced contraction at 0.001 uM to 10 uM relative to control; format: functional; outline: as §4
[12] = Solubility of the compound in phosphate buffer saline at pH 7.4 after 90 mins by HPLC analysis; format: physicochemical; outline: as §3
[13] = Stability of the compound in phosphate buffer saline assessed as compound remaining at pH 7.4 after 30 mins by LC-MS/MS analysis; format: physicochemical; conditions: read-out: Stability
Outline: (§5)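 1 mM DMSO stock added to 0.01 M PBS (pH 7.4) or 0.05 M simulated gastric fluid without pepsin (pH 1.5 with HCl); incubated in hybridisation oven; aliquots at 0, 30, 60, 120 min quenched with ice-cold acetonitrile containing internal standard; parent remaining (%) measured.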

[14] = Stability of the compound in simulated gastric fluid assessed as compound remaining at pH 1.5 after 60 mins by LC-MS/MS analysis; format: physicochemical; conditions: read-out: Stability; outline: as §5
[15] = Metabolic stability in Sprague-Dawley rat plasma assessed as compound remaining after 60 mins by LC-MS/MS analysis; format: ADME, cell-free; conditions: read-out: Stability
Outline: (§6)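 Compound (12 µL of 1 mM DMSO solution into 588 µL medium) incubated in PBS pH 7.4, pepsin-free SGF pH 1.5, or EDTA rat plasma. Aliquots taken at 0, 30, 60, 120 min and quenched with ice-cold acetonitrile containing internal standard; parent remaining as percent.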

[16] = Metabolic stability in Sprague-Dawley rat plasma assessed as compound remaining after 120 mins by LC-MS/MS analysis; format: ADME, cell-free; conditions: read-out: Stability; outline: as §6
[17] = Stability of the compound in phosphate buffer saline assessed as compound remaining at pH 7.4 after 60 mins by LC-MS/MS analysis; format: physicochemical; conditions: read-out: Stability; outline: as §5
[18] = Stability of the compound in simulated gastric fluid assessed as compound remaining at pH 1.5 after 120 mins by LC-MS/MS analysis; format: physicochemical; conditions: read-out: Stability; outline: as §5
[19] = Stability of the compound in phosphate buffer saline assessed as compound remaining at pH 7.4 after 120 mins by LC-MS/MS analysis; format: physicochemical; conditions: read-out: Stability; outline: as §6
[20] = Metabolic stability in Sprague-Dawley rat plasma assessed as compound remaining after 30 mins by LC-MS/MS analysis; format: ADME, cell-free; conditions: read-out: Stability; outline: as §6
[21] = Stability of the compound in simulated gastric fluid assessed as compound remaining at pH 1.5 after 30 mins by LC-MS/MS analysis; format: physicochemical; conditions: read-out: Stability; outline: as §5

Structure (SMILES)	IC50 [1] [nM]	Ratio IC50 (J774)	inhibition [2] [%]	inhibition [3] [%]	IC50 [4] [nM]	Activity (Mus musculus [5])	Activity (Mus musculus [6]) [%]	Activity (Mus musculus [7]) [%]	Activity (Mus musculus [8]) [%]	solubility at 1.5 h [9] [µM]	Activity (Thoracic aorta [10])	Emax (Thoracic aorta [11]) [%]	also measured
Cc1c(CC(=O)NCCCO)cc(-c2ccc(S(C)(=O)=O)cc2)n1-c1cccc(F)c1	45	> 222	17	100	> 10000								
Cc1c(CC(=O)NC(CCO)C(=O)O)cc(-c2ccc(S(C)(=O)=O)cc2)n1-c1ccc(F)cc1 (racemic)		> 16	19	89	> 10000								
Cc1c(CC(=O)NC(CCO)C(=O)O)cc(-c2ccc(S(C)(=O)=O)cc2)n1-c1cccc(F)c1 (racemic)		> 10	16	79	> 10000								
Cc1c(CC(=O)NC(CO)C(=O)O)cc(-c2ccc(S(C)(=O)=O)cc2)n1-c1ccc(F)cc1 (racemic)	160	> 62.5	23	100	> 10000	Dose-dependent effect	60	27	59				
Cc1c(CC(=O)NCCCO)cc(-c2ccc(S(C)(=O)=O)cc2)n1-c1ccc(F)cc1		> 147	21	100	> 10000								
Cc1c(CC(=O)NCCO[N+](=O)[O-])cc(-c2ccc(S(C)(=O)=O)cc2)n1-c1cccc(F)c1	300	> 33	0	95	> 10000	Dose-dependent effect	55	18	37	150 (≈ 71.3 µg/mL)	inactive	49	solubility at 1.5 h [12]: > 200 µM
Cc1c(C(N)C(=O)OCCO[N+](=O)[O-])cc(-c2ccc(S(C)(=O)=O)cc2)n1-c1ccc(F)cc1 (stereo unspecified)										> 200			remaining at 0.5 h [13]: 75%; remaining at 1 h [14]: 100%; remaining at 1 h [15]: 0%; remaining at 2 h [16]: 0%; remaining at 1 h [17]: 75%; remaining at 2 h [18]: 100%; remaining at 2 h [19]: 75%; remaining at 0.5 h [20]: 0%; solubility at 1.5 h [12]: 80 µM (≈ 39.3 µg/mL); remaining at 0.5 h [21]: 100%
Cc1c(CC(=O)OCCO[N+](=O)[O-])cc(-c2ccc(S(C)(=O)=O)cc2)n1-c1cccc(F)c1										< 1			remaining at 0.5 h [13]: 74.1%; remaining at 1 h [14]: 65.7%; remaining at 1 h [15]: 0%; remaining at 2 h [16]: 0%; remaining at 1 h [17]: 53.6%; remaining at 2 h [18]: 42.8%; remaining at 2 h [19]: 0.15%; remaining at 0.5 h [20]: 0%; remaining at 0.5 h [21]: 80.2%
Cc1c(CC(=O)NCCO)cc(-c2ccc(S(C)(=O)=O)cc2)n1-c1cccc(F)c1		> 34	0	95	> 10000								
Cc1c(CC(=O)NC(CO[N+](=O)[O-])C(=O)O)cc(-c2ccc(S(C)(=O)=O)cc2)n1-c1ccc(F)cc1 (stereo unspecified)	310	> 32	0	100	> 10000	Dose-dependent effect	50	0	29	112 (≈ 58.2 µg/mL)	inactive	25	solubility at 1.5 h [12]: 90.5 µM (≈ 47 µg/mL)
Cc1c(CC(=O)NC(CO)C(=O)O)cc(-c2ccc(S(C)(=O)=O)cc2)n1-c1cccc(F)c1 (racemic)	68	> 167	23	100	> 10000								
Cc1c(CC(=O)NC(CO[N+](=O)[O-])C(=O)O)cc(-c2ccc(S(C)(=O)=O)cc2)n1-c1cccc(F)c1 (racemic)	140	> 71	0	100	> 10000	Dose-dependent effect	50	12	47		inactive	18	remaining at 0.5 h [13]: 75%; remaining at 1 h [14]: 93.8%; remaining at 1 h [15]: 57.1%; remaining at 2 h [16]: 28.6%; remaining at 1 h [17]: 50%; remaining at 2 h [18]: 87.5%; remaining at 2 h [19]: 37.5%; remaining at 0.5 h [20]: 71.4%; remaining at 0.5 h [21]: 100%
Cc1c(CC(=O)NC(CCO[N+](=O)[O-])C(=O)O)cc(-c2ccc(S(C)(=O)=O)cc2)n1-c1cccc(F)c1 (racemic)		> 6	27	43	> 10000	Dose-dependent effect	23		10		inactive	25	
